Where two headings read alike, the source gives them in different places.
Assays:
recombinant PLD2 [1] = biological target: T1, recombinant PLD2 (Homo sapiens, UniProt O14939); test: Enzyme inhibition kinetics with purified recombinant PLD2; type: biochemical; settings: 300 nM inhibitor; for Effect on Km / Effect on Vmax / Type of inhibition (Lineweaver Burk plot): increasing PC
Procedure, shortened: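 Purified full-length PLD2 was expressed in Sf21 insect cells with a baculovirus system and enriched on TALON matrix. Two assay formats were used. In one, increasing enzyme amounts, untreated or with 300 nM inhibitor, were run with fixed PC at 3.5 mM. In the other, fixed enzyme, ± 300 nM inhibitor, was run with increasing PC. [3H]-phosphatidylbutanol co-migrating with PBut standards was measured by scintillation counting. Data were plotted as Michaelis-Menten and Lineweaver-Burk plots.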

PLD2 mutants [2] = test: Lipase activity of PLD2 mutants overexpressed in COS7 cells; type: biochemical
Procedure, shortened: (§1)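 COS-7 cells in DMEM/10% FBS were transfected at 60% confluence with 1–6 μg plasmid (PLD2 mutants) using Lipofectamine/Plus, with 3 h exposure and 48 h expression. Lysates were treated with 300 nM test compound for 25 min. The lipase assay ran 20 min at 30 °C with shaking and was stopped with ice-cold chloroform/methanol (1:2). Lipids were separated by TLC, and [3H]-phosphatidylbutanol was quantified by scintillation counting.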

PLD2 mutants [3] = biological target: PLD2 mutants (Homo sapiens, UniProt O14939, S757A); test: as above; type: biochemical; settings: 300 nM
Sequence of PLD2 mutants (Homo sapiens, UniProt O14939, S757A) (O14939 whole entry S757A): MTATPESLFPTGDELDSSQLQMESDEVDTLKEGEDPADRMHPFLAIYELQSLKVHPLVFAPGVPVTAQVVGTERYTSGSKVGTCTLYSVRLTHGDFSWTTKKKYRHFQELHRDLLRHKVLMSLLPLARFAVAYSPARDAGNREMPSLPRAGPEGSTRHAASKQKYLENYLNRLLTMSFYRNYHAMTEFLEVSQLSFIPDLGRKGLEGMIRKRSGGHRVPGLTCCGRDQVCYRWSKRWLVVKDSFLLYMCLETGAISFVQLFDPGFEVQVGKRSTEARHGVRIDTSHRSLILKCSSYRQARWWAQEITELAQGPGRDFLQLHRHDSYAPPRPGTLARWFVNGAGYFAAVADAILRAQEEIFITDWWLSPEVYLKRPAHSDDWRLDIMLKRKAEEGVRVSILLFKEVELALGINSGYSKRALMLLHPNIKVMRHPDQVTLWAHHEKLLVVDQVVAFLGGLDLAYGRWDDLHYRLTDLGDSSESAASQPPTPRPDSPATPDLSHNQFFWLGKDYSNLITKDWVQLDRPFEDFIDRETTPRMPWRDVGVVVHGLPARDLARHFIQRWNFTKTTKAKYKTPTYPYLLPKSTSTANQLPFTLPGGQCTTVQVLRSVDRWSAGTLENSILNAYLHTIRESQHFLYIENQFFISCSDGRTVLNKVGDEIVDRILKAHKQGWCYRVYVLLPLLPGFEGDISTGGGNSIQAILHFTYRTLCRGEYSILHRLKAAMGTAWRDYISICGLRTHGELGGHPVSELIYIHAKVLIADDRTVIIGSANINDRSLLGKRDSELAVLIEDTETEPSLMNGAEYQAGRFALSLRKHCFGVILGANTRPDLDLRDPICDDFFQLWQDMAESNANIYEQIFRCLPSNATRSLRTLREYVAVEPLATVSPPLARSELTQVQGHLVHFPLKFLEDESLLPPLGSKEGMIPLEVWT
Procedure, shortened: as §1

[4] = in vivo ref Monovich, Mugrage et al. 2007; cited from earlier work
recombinant PLD2 [5] = biological target: T1, recombinant PLD2; test: Lipase assay of recombinant PLD2 with increasing concentrations of PIP2; type: biochemical; settings: 300 nM inhibitor, fixed PC8
Procedure, shortened: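 Baculovirus-expressed, TALON-enriched full-length PLD2 was left untreated or treated with 300 nM inhibitor. It was then run in the lipase assay with increasing PIP2 concentrations and a fixed concentration of PC8 substrate. Activity was read as radiolabelled phosphatidylbutanol, co-migrating with PBut standards, by scintillation counting.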

PLD1 [6] = biological target: T2, PLD1 (Homo sapiens, UniProt Q13393); settings: inhibiting PLD1 in the tumor microenvironment ref Chen, Hongu et al. 2012; cited from earlier work
T2 sequence (Q13393 1-1074): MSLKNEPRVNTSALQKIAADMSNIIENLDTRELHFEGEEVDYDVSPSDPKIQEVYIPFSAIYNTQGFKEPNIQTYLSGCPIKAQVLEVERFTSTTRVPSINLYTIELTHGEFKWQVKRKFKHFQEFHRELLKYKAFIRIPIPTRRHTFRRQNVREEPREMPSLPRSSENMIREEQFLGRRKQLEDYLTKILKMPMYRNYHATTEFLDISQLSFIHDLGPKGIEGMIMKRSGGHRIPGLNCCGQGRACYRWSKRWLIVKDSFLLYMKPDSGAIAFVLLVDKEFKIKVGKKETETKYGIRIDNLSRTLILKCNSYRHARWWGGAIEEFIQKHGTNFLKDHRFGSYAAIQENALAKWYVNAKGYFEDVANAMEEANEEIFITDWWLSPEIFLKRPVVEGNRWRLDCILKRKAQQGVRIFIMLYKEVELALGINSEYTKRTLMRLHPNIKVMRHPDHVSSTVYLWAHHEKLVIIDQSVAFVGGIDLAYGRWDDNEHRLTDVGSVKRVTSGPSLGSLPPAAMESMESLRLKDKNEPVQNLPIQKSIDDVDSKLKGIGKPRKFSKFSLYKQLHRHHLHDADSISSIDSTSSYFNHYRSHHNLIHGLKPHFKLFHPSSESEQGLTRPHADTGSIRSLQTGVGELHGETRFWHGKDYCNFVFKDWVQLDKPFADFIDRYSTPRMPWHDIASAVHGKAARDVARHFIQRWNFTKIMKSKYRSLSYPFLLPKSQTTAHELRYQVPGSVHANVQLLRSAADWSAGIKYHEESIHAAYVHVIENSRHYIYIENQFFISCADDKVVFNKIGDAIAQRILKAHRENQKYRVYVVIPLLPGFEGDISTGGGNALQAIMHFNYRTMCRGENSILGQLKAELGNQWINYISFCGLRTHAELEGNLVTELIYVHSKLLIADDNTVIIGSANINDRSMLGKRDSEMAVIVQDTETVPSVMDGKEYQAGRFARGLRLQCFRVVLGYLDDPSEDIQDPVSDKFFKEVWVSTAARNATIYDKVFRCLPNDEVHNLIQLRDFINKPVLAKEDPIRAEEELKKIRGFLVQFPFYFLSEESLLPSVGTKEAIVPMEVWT

PLD1 [7] = biological target: T2, PLD1; test: Phospholipase; type: biochemical
PLD = settings: cited from earlier work
[8] = tested on: breast cancer cells (MDA-MB-231); test: Cell invasion assay; type: cell-based; settings: 300 nM, 700 nM; not in cells overexpressing resistant PLD2 mutants
Procedure, shortened: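 PLD2 mutant constructs were overexpressed by transfection. After transfection, cells were harvested and treated with the test compound at 300 or 700 nM for 20 min. Invasion was then run in Matrigel inserts.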

PLD2 = settings: xenograft mice models ref Henkels, Boivin et al. 2013; cited from earlier work
[9] = ref Lewis JA et al, Bioorg Med Chem Lett, 2009

T1 sequence (O14939 whole entry, species assumed): as the sequence (O14939 whole entry S757A) above, with A757S counted along it

With O=C(NCCN1CCC(n2c(=O)[nH]c3ccccc32)CC1)c1cc2cc(F)ccc2[nH]1 [FIPI, N-[2-[4-(2,3-dihydro-2-oxo-1H-benzimidazol-1-yl)-1-piperidinyl]ethyl]-5-fluoro-1H-indole-2-carboxamide] the “Competition by increasing enzyme or substrate” value (recombinant PLD2 [1]) was “not totally competed off”, the “Effect on Km” value (recombinant PLD2 [1]) was “increase the Km” and the “Effect on Vmax” value (recombinant PLD2 [1]) was “decreasing the Vmax”. For the same molecule, the “Type of inhibition (Lineweaver Burk plot)” value (recombinant PLD2 [1]) was “mixed-type inhibition”, the “Inhibition of lipase activity of the battery of PLD2 mutants” value (PLD2 mutants [2]; 300 nM) was “inhibited most of the mutants” and the “Inhibition of PLD2-S757A lipase activity” value (PLD2 mutants [3]) was “resistant”. For the same molecule, the bioavailability [4] was 18%, the half-life in vivo [4] was 5.5 h and the “PLD2 inhibition with increasing concentrations of PIP2” value (recombinant PLD2 [5]) was “FIPI inhibited the enzyme”. The Metastasis and angiogenesis (PLD1 [6]) was “dampens metastasis and angiogenesis”, the IC50 (PLD1 [7]) was 30 nM and the Isoform specificity (PLD; ref Su W et al, Mol Pharmacol, 2009) was “Dual (PLD1 and PLD2) inhibitor”.

For CC(CN1CCC(n2c(=O)[nH]c3cc(Cl)ccc32)CC1)NC(=O)c1ccc2ccccc2c1 (stereo not shown) [NBOD, N-[2-[4-(5-chloro-2,3-dihydro-2-oxo-1H-benzimidazol-1-yl)-1-piperidinyl]-1-methylethyl]-2-naphthalenecarboxamide], the Isoform specificity (PLD; [9]) is given as “PLD1 inhibitor”.

For O=C(NCCN1CCC2(CC1)C(=O)NCN2c1cccc(F)c1)c1ccc2ccccc2c1 [NFOT, N-[2-[1-(3-Fluorophenyl)-4-oxo-1,3,-8-triazaspiro[4,5]dec-8-yl]ethyl]-2-naphthalenecarboxamide], the “Effect on Km” value (recombinant PLD2 [1]) was “increase the Km”, the “Effect on Vmax” value (recombinant PLD2 [1]) was “decreasing the Vmax” and the “Type of inhibition (Lineweaver Burk plot)” value (recombinant PLD2 [1]) was “mixed-type inhibition”. For the same molecule, the “Cell invasion of cancer cells” value [8] was “prevents cell invasion”, the “Inhibition of PLD2-H158Q, Y165F, L173A, R210/212A, F244N/L245/L246A, S648A and S757A lipase activity” value (PLD2 mutants [2]; 300 nM) was “demonstrated resistance” and the “Inhibition of PLD2-R210A/R212A, F244N/L245/L246A, S648A and S757A lipase activity” value (PLD2 mutants [2]; range of inhibitor concentrations, Figure 5) was “partially resistant to inhibition”. For the same molecule, the “PLD2 inhibition with increasing concentrations of PIP2” value (recombinant PLD2 [5]) was “enzyme activity was regained back” and the Isoform specificity (PLD; ref Lavieri RR et al, J Med Chem, 2010) was “PLD2 inhibitor”.

In the case of O=C(NCCN1CCC2(CC1)C(=O)NCN2c1ccccc1)c1ccc2ccccc2c1 [NOPT, N-[2-(4-oxo-1-phenyl-1,3,8-triazaspiro[4,5]dec-8-yl)ethyl]-2-naphthalenecarboxamide], the “Tumor metastasis and cell invasion” value (PLD2) is given as “inhibited tumor metastasis and cell invasion” and the Isoform specificity (PLD; [9]) is given as “PLD2 inhibitor”.

For C[C@@H](CN1CCC(n2c(=O)[nH]c3cc(Br)ccc32)CC1)NC(=O)[C@@H]1C[C@H]1c1ccccc1 [RBPC, (1R,2R)-N-([S]-1-{4-[5-bromo-2-oxo-2,3-dihydro-1H-benzo(d)imidazol-1-yl]piperidin-1-yl}propan-2-yl)-2-phenylcyclopropanecarboxamide], the “Inhibition of PLD activity in PLD1 overexpressed samples” value (PLD1 [7]; Figure 1) is listed as “did not efficiently inhibit PLD activity” and the Isoform specificity (PLD; [9]) is listed as “PLD1 inhibitor”.

Source: PMC4312721 (Biochimica et biophysica acta, 2014)
